Experiments:
Histamine H4 receptor [1] = biological target: T1, Histamine H4 receptor (Homo sapiens, UniProt Q9H3N8); experiment: Displacement of [3H]histamine from human histamine H4 receptor transfected in SK-N-MC cells
Histamine H4 receptor [2] = biological target: T1, Histamine H4 receptor; experiment: Agonist activity at human histamine H4 receptor transfected in SK-N-MC cells; format: functional, cell-based
Histamine H4 receptor [3] = biological target: T1, Histamine H4 receptor; experiment: Activity at human histamine H4 receptor transfected in SK-N-MC cells by cAMP assay; format: functional, cell-based
Method in brief: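 Colorimetric cAMP read-out in SK-N-MC cells stably expressing the human H4 receptor together with a CRE-β-galactosidase reporter gene, used to measure functional activity.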

Histamine H3 receptor = Histamine H3 receptor (Homo sapiens, UniProt Q9Y5N1); experiment: Displacement of [3H]histamine from human histamine H3 receptor transfected in SK-N-MC cells; format: cell-based
Chain of Histamine H3 receptor (Q9Y5N1 whole entry): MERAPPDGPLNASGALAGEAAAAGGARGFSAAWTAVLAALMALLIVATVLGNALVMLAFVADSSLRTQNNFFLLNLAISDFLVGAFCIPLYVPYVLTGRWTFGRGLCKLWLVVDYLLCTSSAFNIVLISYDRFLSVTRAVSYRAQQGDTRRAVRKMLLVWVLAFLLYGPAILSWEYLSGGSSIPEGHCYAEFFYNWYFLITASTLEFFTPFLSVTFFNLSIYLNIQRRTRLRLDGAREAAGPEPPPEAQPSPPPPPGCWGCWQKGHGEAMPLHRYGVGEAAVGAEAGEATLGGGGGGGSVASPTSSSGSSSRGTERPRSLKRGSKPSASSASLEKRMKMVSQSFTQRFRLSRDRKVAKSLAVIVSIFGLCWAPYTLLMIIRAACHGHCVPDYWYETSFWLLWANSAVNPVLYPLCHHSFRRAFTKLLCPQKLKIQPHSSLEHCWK
Method in brief: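 Homogenates of SK-N-MC cells stably expressing the human H3 receptor were used. Affinity was determined by radioligand displacement.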

Histamine H1 receptor [4] = biological target: T2, Histamine H1 receptor (Homo sapiens, UniProt P35367); experiment: Activity at human histamine H1 receptor transfected in COS7 cells by NF-kappaB luciferase reporter assay; format: functional, cell-based, COS-7
T2 sequence (P35367 whole entry): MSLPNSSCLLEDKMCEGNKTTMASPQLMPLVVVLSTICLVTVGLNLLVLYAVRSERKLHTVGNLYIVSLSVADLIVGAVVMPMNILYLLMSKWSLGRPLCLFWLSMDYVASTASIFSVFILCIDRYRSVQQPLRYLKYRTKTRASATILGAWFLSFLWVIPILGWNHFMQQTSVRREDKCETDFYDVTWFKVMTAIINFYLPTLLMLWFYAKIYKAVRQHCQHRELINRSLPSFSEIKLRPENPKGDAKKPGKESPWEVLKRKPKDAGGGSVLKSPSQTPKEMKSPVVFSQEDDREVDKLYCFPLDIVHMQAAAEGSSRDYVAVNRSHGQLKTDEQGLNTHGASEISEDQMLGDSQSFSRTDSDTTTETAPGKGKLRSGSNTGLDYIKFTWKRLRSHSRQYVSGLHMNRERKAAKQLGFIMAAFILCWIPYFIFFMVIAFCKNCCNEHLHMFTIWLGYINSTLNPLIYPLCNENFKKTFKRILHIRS

Histamine H1 receptor [5] = biological target: T2, Histamine H1 receptor; experiment: Displacement of [3H]mepyramine from human histamine H1 receptor
Histamine H4 receptor [6] = biological target: T1, Histamine H4 receptor; settings: SK-N-MC, 30 nM
Histamine H2 receptor = Histamine H2 receptor (Homo sapiens, UniProt P25021); experiment: Displacement of [3H]APT from human histamine H2 receptor transfected in COS7 cells; format: cell-based, COS-7
Chain of Histamine H2 receptor (P25021 whole entry): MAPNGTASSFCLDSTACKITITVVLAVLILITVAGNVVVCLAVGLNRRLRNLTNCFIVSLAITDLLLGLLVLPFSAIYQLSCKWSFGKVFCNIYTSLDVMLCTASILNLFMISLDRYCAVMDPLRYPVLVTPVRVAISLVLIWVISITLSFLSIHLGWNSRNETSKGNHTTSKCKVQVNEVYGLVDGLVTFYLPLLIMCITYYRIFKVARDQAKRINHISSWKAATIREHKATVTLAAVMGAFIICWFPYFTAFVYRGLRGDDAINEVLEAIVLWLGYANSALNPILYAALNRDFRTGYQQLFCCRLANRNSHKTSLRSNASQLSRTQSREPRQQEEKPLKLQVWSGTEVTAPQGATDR

Histamine H4 receptor [7] = biological target: T1, Histamine H4 receptor; settings: SK-N-MC, 10 nM
Histamine H4 receptor [8] = biological target: T1, Histamine H4 receptor; settings: SK-N-MC, 100 nM
Histamine H4 receptor [9] = biological target: T1, Histamine H4 receptor; settings: SK-N-MC, 1 uM
Histamine H4 receptor [10] = biological target: T1, Histamine H4 receptor; settings: SK-N-MC, 300 nM

T1 sequence (Q9H3N8 whole entry): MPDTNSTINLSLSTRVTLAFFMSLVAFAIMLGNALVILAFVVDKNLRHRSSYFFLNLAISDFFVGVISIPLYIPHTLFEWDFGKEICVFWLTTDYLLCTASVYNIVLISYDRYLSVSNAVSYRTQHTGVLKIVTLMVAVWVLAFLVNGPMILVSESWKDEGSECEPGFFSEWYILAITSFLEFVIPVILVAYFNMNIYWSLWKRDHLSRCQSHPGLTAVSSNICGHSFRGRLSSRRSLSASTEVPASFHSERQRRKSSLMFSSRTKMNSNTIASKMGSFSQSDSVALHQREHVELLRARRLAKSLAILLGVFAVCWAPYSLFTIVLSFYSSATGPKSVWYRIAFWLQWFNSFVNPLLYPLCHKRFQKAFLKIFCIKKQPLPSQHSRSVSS

SMILES	Ki (Histamine H4 receptor [1])	Activity (Histamine H4 receptor [2])	EC50 (Histamine H4 receptor [3])	other results
Clc1ccc2c(c1)N=C(N1CCNCC1)c1ccccc1O2	324 nM	–	–	–
CN1CCN(C2=Nc3cc(Cl)ccc3Oc3ccc(F)cc32)CC1	191 nM	1	81.3 nM	–
CC(C)N1CCN(C2=Nc3cc(Cl)ccc3Oc3ccccc32)CC1	1070 nM	–	–	–
CN1CCN(C2=Nc3ccc(Cl)cc3Oc3ccccc32)CC1	–	1	–	Ki (Histamine H3 receptor): 9120 nM; EC50 (Histamine H1 receptor [4]): 6.76 nM; Ki (Histamine H1 receptor [5]): 7.76 nM; Bmax (Histamine H4 receptor [6]): 934 fmol/mg; Ki (Histamine H2 receptor): 8710 nM; Bmax (Histamine H4 receptor [7]): 951 fmol/mg; Bmax (Histamine H4 receptor [8]): 934 fmol/mg
Cc1ccc2c(c1)Oc1ccccc1C(N1CCN(C)CC1)=N2	79.4 nM	1	105 nM	–
CN1CCN(C2=Nc3ccccc3Cc3ccccc32)CC1 [PERLAPINE]	4790 nM	–	–	–
CN1CCN(C2=Nc3ccc(Cl)cc3Oc3c(F)cccc32)CC1	30.9 nM	1	20.4 nM	–
CN1CCN(C2=Nc3cc(Cl)ccc3Oc3cc(Cl)ccc32)CC1	309 nM	1	102 nM	–
CN1CCN(C2=Nc3ccc(Cl)cc3Oc3cc(F)ccc32)CC1	38.9 nM	1	38.9 nM	–
CN1CCN(C2=Cc3ccccc3Oc3ccc(Cl)cc32)CC1	> 10000 nM	–	–	–
CN1CCN(C2=Nc3ccccc3Oc3ccccc32)CC1	132 nM	1	302 nM	–
CN1CCN(C2=Nc3ccc(Cl)cc3Oc3c(Cl)cccc32)CC1	45.7 nM	1	14.8 nM	–
CN1CCN(C2=Nc3cc(Cl)ccc3Sc3ccccc32)CC1 [ISOCLOTHIAPINE]	2040 nM	–	–	–
CCN1CCN(C2=Nc3cc(Cl)ccc3Oc3ccccc32)CC1	288 nM	–	–	–
CN1CCN(C2=Nc3cc(Cl)ccc3Oc3c(F)cccc32)CC1	27.5 nM	1	14.8 nM	–
CN1CCN(C2=Nc3ccccc3Oc3ccc(Cl)cc32)CC1 [LOXAPINE]	4570 nM	0.5	219 nM	–
CN1CCN(C2=Nc3cc(Cl)ccc3N(C)c3ccccc32)CC1	1410 nM	–	–	–
CN1CCN(C2=Nc3cc(Cl)ccc3Oc3ccccc32)CC1 [ISOLOXAPINE]	42.7 nM	1	28.2 nM	–
CN1CCN(C2=Nc3cc(Cl)ccc3Nc3ccccc32)CC1	–	–	–	Bmax (Histamine H4 receptor [9]): 987 fmol/mg; Bmax (Histamine H4 receptor [10]): 899 fmol/mg; Bmax (Histamine H4 receptor [8]): 996 fmol/mg
Clc1ccc2c(c1)N=C(N1CCCCC1)c1ccccc1N2	> 10000 nM	–	–	–
OCCN1CCN(C2=Nc3cc(Cl)ccc3Nc3ccccc32)CC1	4680 nM	–	–	–
Clc1ccc2c(c1)N=C(N1CCOCC1)c1ccccc1N2	> 10000 nM	–	–	–
